This sample holds only a part of the variants without activity.
B1: tRNA (parent)
chain: GUUCCGUUGGCGUAAUGGUAACGCGUCUCCCUCCUAAGGAGAAGACUGCGGGUUCGAGUCCCGUACGGAACG

Variants of: B1
Assay: yeast fitness relative to wild type (ratio to wild type); higher = fitter; tRNA-Arg(CCU), competitive growth, 37 C, YPD
Procedure, shortened: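 Variants of the tRNA-Arg(CCU) gene were chemically synthesised with a 3% per-site mutation rate across 69 sites and placed at the native genomic locus in Saccharomyces cerevisiae. Six parallel replicates of the pooled strains were competed in YPD at 37°C for 24 hours, and gene amplicons from the start and end populations were read by 100-nucleotide paired-end sequencing. Darwinian fitness relative to wild type was derived from changes in genotype frequencies. Genotypes required ≥ 100 starting reads, and estimates < 0.5 were set to 0.5.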

Going from C11G C61A to C11G C61G, the yeast fitness rises from 0.546 to 0.705.

First: C11G C61U
Second: C11G G25C G48C G51C C66A
The yeast fitness of the first is higher: 0.656 for the first, ≤ 0.5 for the second.

C11U A20G C34G A40C G51C and C11U A20U C60U cannot be ordered by yeast fitness: ≤ 0.5 for the first, ≤ 0.5 for the second.

C11U A14C C27U C31U C33A G67C and C11G U13G C60U cannot be ordered by yeast fitness: ≤ 0.5 for the first, ≤ 0.5 for the second.

C11G C61G C62G and C11U A21C C27G G44A A65U cannot be ordered by yeast fitness: ≤ 0.5 for the first, ≤ 0.5 for the second.

First: C11G G12C A21G U35A G51A
Second: C11G U16G G38C
The yeast fitness of the first is higher: 0.732 for the first, 0.577 for the second.

C11U A21C C27U A42G A69C A70G and C11U A14C C27G C31U C49G G58C cannot be ordered by yeast fitness: ≤ 0.5 for the first, ≤ 0.5 for the second.

C11U A20U C24U C29A U32C A70G and C11U A15C G44C C46A cannot be ordered by yeast fitness: ≤ 0.5 for the first, ≤ 0.5 for the second.

C11G G12C C60A C61A and C11G G17A C30G U59G cannot be ordered by yeast fitness: ≤ 0.5 for the first, ≤ 0.5 for the second.

C11G G44C A57C and C11G G12C A20G A43G A45C G67A cannot be ordered by yeast fitness: ≤ 0.5 for the first, ≤ 0.5 for the second.

First: C11U A20U G38A G51A U54A
Second: C11G U28A C62A
The yeast fitness of the first is higher: 0.527 for the first, ≤ 0.5 for the second.

Compared with C11G G51U, C11G C55A is higher in yeast fitness: 0.601 for the first, 0.756 for the second.

C11G C55U and C11G G23A C31U C33G C34U A36G cannot be ordered by yeast fitness: ≤ 0.5 for the first, ≤ 0.5 for the second.

C11U A15G C46A C62G G68A and C11G U28A G39A G48A G67C cannot be ordered by yeast fitness: ≤ 0.5 for the first, ≤ 0.5 for the second.

C11G G56C G67U and C11G G17A U19C cannot be ordered by yeast fitness: ≤ 0.5 for the first, ≤ 0.5 for the second.

C11G U16A C22U U28A C31A A42C A45U G51A U64A and C11U A21C A42C G44A U54A C62U cannot be ordered by yeast fitness: ≤ 0.5 for the first, ≤ 0.5 for the second.

Going from C11U A14G U19A to C11G G50A C61U, the yeast fitness falls from 0.658 to 0.566.

C11G G18U C22U C33U A43G and C11G C46U C62U cannot be ordered by yeast fitness: ≤ 0.5 for the first, ≤ 0.5 for the second.

C11G G50A C66G and C11U A20U A65C cannot be ordered by yeast fitness: ≤ 0.5 for the first, ≤ 0.5 for the second.

C11G C46U G51C C66G and C11U A14C G23A U26C C55U cannot be ordered by yeast fitness: ≤ 0.5 for the first, ≤ 0.5 for the second.

Going from C11U A14C C29U C30G A40G C49A to C11G U16A C31A A42G, the yeast fitness rises from ≤ 0.5 to 0.573.

Going from C11G C46U C49A C55U to C11U A21U C34G G56A, the yeast fitness falls from 0.661 to ≤ 0.5.

C11G U16A C24U G50C C66U and C11G G12C U16G A21G C33G cannot be ordered by yeast fitness: ≤ 0.5 for the first, ≤ 0.5 for the second.

C11G U32G A69C A70U and C11U A14U C27U A36U A43G C46U A65U cannot be ordered by yeast fitness: ≤ 0.5 for the first, ≤ 0.5 for the second.

Compared with C11U A20U C24U C33G U47A C49U, C11U A21C U35A A42U C46G is lower in yeast fitness: 0.557 for the first, ≤ 0.5 for the second.

C11U A14G C49A and C11U A21U A42G C60A cannot be ordered by yeast fitness: ≤ 0.5 for the first, ≤ 0.5 for the second.

Compared with C11U A15U U35G G44C A69G, C11U A15U G41A is lower in yeast fitness: 0.774 for the first, ≤ 0.5 for the second.

C11G G12C A20C C24G A37G C60G C61U and C11G G38A C61G cannot be ordered by yeast fitness: ≤ 0.5 for the first, ≤ 0.5 for the second.

First: C11G C66U A69C
Second: C11U A15C C29U A37G
The yeast fitness of the first is lower: ≤ 0.5 for the first, 0.535 for the second.

C11G G56A C62U and C11G U16A C49A cannot be ordered by yeast fitness: ≤ 0.5 for the first, ≤ 0.5 for the second.

C11G G17A C62G and C11U A14G A37C C49U cannot be ordered by yeast fitness: ≤ 0.5 for the first, ≤ 0.5 for the second.

First: C11U A21G C55U
Second: C11G U28A G39A G48A C61G C66G
The yeast fitness of the first is higher: 0.593 for the first, 0.561 for the second.

C11G U26A C31A G44C C62A and C11G G38C G58C U64A cannot be ordered by yeast fitness: ≤ 0.5 for the first, ≤ 0.5 for the second.

C11G U26C C49G and C11U A20U G39C U54G cannot be ordered by yeast fitness: ≤ 0.5 for the first, ≤ 0.5 for the second.

C11G G41A U47A C49U U59C G67C A70U and C11G G12A C31G A69U cannot be ordered by yeast fitness: ≤ 0.5 for the first, ≤ 0.5 for the second.

C11G G17U A21U A42U and C11G U16A G48C A57U cannot be ordered by yeast fitness: ≤ 0.5 for the first, ≤ 0.5 for the second.

First: C11G U35A G63C
Second: C11G C46G G50C
The yeast fitness of the first is lower: 0.602 for the first, 0.694 for the second.

C11G G18C C49U and C11U A20G C24G G63C cannot be ordered by yeast fitness: ≤ 0.5 for the first, ≤ 0.5 for the second.

First: C11G U16A
Second: C11G U16A A21G C24U
The yeast fitness of the first is higher: 0.666 for the first, ≤ 0.5 for the second.

First: C11G G12C C33U C60U
Second: C11U A20C A69C
The yeast fitness of the first is lower: ≤ 0.5 for the first, 0.627 for the second.

Compared with C11G G17C A40G G44C U59C A70G, C11G U16C C22U C55U G68U is lower in yeast fitness: 0.603 for the first, ≤ 0.5 for the second.

Compared with C11U A15G A45G, C11U A20U G39A is lower in yeast fitness: 0.599 for the first, ≤ 0.5 for the second.

Compared with C11G C34U G44C G50C C66U, C11U A15G C46A is higher in yeast fitness: ≤ 0.5 for the first, 0.915 for the second.

Compared with C11G U28A C31G G38A C49A A69G, C11G U26A U35A is lower in yeast fitness: 0.559 for the first, ≤ 0.5 for the second.

C11G G52C G67C and C11G U28C C34U G44C G50C U53C cannot be ordered by yeast fitness: ≤ 0.5 for the first, ≤ 0.5 for the second.

Compared with C11U A15G A36U A43U C46G C62A, C11U A20U C22A is lower in yeast fitness: 0.635 for the first, ≤ 0.5 for the second.

C11U A14G C31A A42G and C11G U13G A21G A65G cannot be ordered by yeast fitness: ≤ 0.5 for the first, ≤ 0.5 for the second.

Going from C11G G18A C29U A40G C62U to C11U A14U C27U A36U A43G C46U, the yeast fitness rises from ≤ 0.5 to 0.632.

Compared with C11U A15G C29G G48A C62U C66U, C11U A21C C27G G39C is higher in yeast fitness: 0.535 for the first, 0.544 for the second.

C11U A14C G17A G23A C29G A42C G56A C62U and C11G U28A C66U A70U cannot be ordered by yeast fitness: ≤ 0.5 for the first, ≤ 0.5 for the second.

Going from C11G U16A C29U A69C to C11U A20U G39A G41C C46A G68A, the yeast fitness falls from 0.538 to ≤ 0.5.

C11G U32A and C11U A14U U16C G25C C27U C61G cannot be ordered by yeast fitness: ≤ 0.5 for the first, ≤ 0.5 for the second.

C11G U13G C61U and C11G G48A G63A A65C cannot be ordered by yeast fitness: ≤ 0.5 for the first, ≤ 0.5 for the second.

Going from C11G U28C G67C to C11G U32G A57C C62U, the yeast fitness rises from ≤ 0.5 to 0.643.

C11U A15G U26G U28C C33A C55G and C11U A15C A21G C29U A37G cannot be ordered by yeast fitness: ≤ 0.5 for the first, ≤ 0.5 for the second.

First: C11G C34U C62G
Second: C11G C66G G68C
The yeast fitness of the first is higher: 0.542 for the first, ≤ 0.5 for the second.

Compared with C11U A15G C27G C46U, C11U A21C is higher in yeast fitness: 0.548 for the first, 0.714 for the second.

First: C11U A21C A42G A69C A70G
Second: C11G U13G C30U A37G A40U A57U
The yeast fitness of the first is higher: 0.563 for the first, ≤ 0.5 for the second.

Going from C11G U32C A40U to C11U A14G U35C A70U, the yeast fitness falls from 0.662 to ≤ 0.5.

Compared with C11G G12A C24A C30G C46U C66G, C11U A15C C29U A37G G63A is lower in yeast fitness: 0.585 for the first, ≤ 0.5 for the second.

Going from C11G G12C A43U G44A to C11G U16A G67A, the yeast fitness falls from 0.612 to 0.536.

Going from C11G G41A to C11U A15C C27A G39C A65C, the yeast fitness falls from 0.586 to 0.531.

C11G G68A A69G and C11G C46A C49U U54C C60U cannot be ordered by yeast fitness: ≤ 0.5 for the first, ≤ 0.5 for the second.

Compared with C11G U13G G56A A69C, C11G G38A is higher in yeast fitness: ≤ 0.5 for the first, 0.63 for the second.

First: C11U A15C A40U
Second: C11G G41A G67U G68C
The yeast fitness of the first is lower: 0.543 for the first, 0.569 for the second.

Compared with C11U A14U C24G C55U, C11U A20G is higher in yeast fitness: ≤ 0.5 for the first, 0.957 for the second.

First: C11U A20C
Second: C11G U28C A36G A43C
The yeast fitness of the first is higher: 0.777 for the first, ≤ 0.5 for the second.

C11U A14G C24G C27U G41A A42C C66U and C11U A21C C22A C66A cannot be ordered by yeast fitness: ≤ 0.5 for the first, ≤ 0.5 for the second.

C11U A14C G63C and C11G G63C G67C cannot be ordered by yeast fitness: ≤ 0.5 for the first, ≤ 0.5 for the second.

C11U A15C C29U A37G A69U and C11G G17A C30G C61G cannot be ordered by yeast fitness: ≤ 0.5 for the first, ≤ 0.5 for the second.

First: C11G U47A G67A
Second: C11G G58A A69U
The yeast fitness of the first is lower: 0.548 for the first, 0.571 for the second.

Going from C11U A14C A15G U26A C34A C46G to C11G U13C A14G G17A G48C C62U C66G A70G, the yeast fitness falls from 0.637 to ≤ 0.5.

C11G U19A A21G C27U G39C C60A and C11G C60U C62G A70G cannot be ordered by yeast fitness: ≤ 0.5 for the first, ≤ 0.5 for the second.

Going from C11U A14G C31A C55U G68A to C11G G17C C29U G51A, the yeast fitness rises from ≤ 0.5 to 0.625.

C11U A21C A36C A70U and C11G G38A G58A C60U cannot be ordered by yeast fitness: ≤ 0.5 for the first, ≤ 0.5 for the second.

C11G C34U G44C G50C U53C and C11G G23C A37G C49U C61U cannot be ordered by yeast fitness: ≤ 0.5 for the first, ≤ 0.5 for the second.

Compared with C11G C62U, C11U A14C C27G C46G A65G is lower in yeast fitness: 0.579 for the first, 0.52 for the second.

Going from C11U A15G C27G C60U C62G C66G to C11G U16A A65G, the yeast fitness rises from ≤ 0.5 to 0.567.

First: C11G C46A A65G
Second: C11U A21U C30G A42G
The yeast fitness of the first is lower: ≤ 0.5 for the first, 0.755 for the second.

Going from C11U A14C C22U A43C to C11U A14C U16G C29A G68C, the yeast fitness rises from ≤ 0.5 to 0.585.

Going from C11G U16A C22U G51C C60U G67A to C11G G23C A36U G44C, the yeast fitness rises from ≤ 0.5 to 0.748.

First: C11G G44C A57C C60U
Second: C11G C34U C55U
The yeast fitness of the first is higher: 0.518 for the first, ≤ 0.5 for the second.

C11G C61G A69U and C11G G17A A20U C33G G38C cannot be ordered by yeast fitness: ≤ 0.5 for the first, ≤ 0.5 for the second.

In the case of C11G G12A C22U G39A U64A, the yeast fitness is reported as ≤ 0.5.

— the RNAGym collection of RNA variant scans (doi:10.1126/science.aae0568)
